# CHOP inhibitor: CHOP inhibition in unfolded protein response. CHO-K1 CHOP-promoter luciferase, tunicamycin-induced, 15-18 h. inhibition, % at 10 µM. actives 3.8% (n = 220,000). AID 2732;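 active = compounds that reduced the stress-induced luciferase reporter signal by more than about 70% of percent inhibition, limit read from the data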
# UPR CHOP act: apoptotic UPR (CHOP) activation | activation, % at 10 µM | actives 0.34% (n = 330,000) | AID 449763 | CHO-CHOP luciferase reporter, luminescence; percent of tunicamycin response over DMSO baseline;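 active = at 10 µM dose, activation of 40% or more, normalized to positive control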
#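 Assay system: CHO-CHOP cells, stable luciferase reporter of PERK-eIF2a-CHOP signalling / Buffer or medium: F12 plus 10% serum / Compound dosing: one dose, 10 µM in 0.5% DMSO / Times: 6 h compound treatment, 37 °C / Technique: luciferase luminescence / Read-out: % reporter activation, DMSO baseline versus tunicamycin full activation / Benchmarks: tunicamycin and DMSO controls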
# Bfl-1 A1 inh: inhibitors of the anti-apoptotic protein A1, read as caspase activation. MEF A1-2A-BIM cells, Caspase-Glo 3/7 luminescence, 3 h; percent of clofoctol response, vehicle zero. caspase activation, % (concentration not given with the values). actives 0.066% (n = 330,000);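 active = over half of replicate activation scores above 10%, or exactly half above 10 with the replicate mean above 10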
# XBP1 UPR activ: adaptive UPR (XBP1) activation; AID 463104; activation, % at 20 µM; actives 0.33% (n = 330,000); CHO-XBP1 luciferase reporter, IRE1-XBP1 UPR activation, luminescence; percent of tunicamycin response, DMSO as zero;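 active = versus positive control, 20 µM dose yields 30% or more activation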
#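 Assay system: CHO-XBP1 luciferase reporter cells; Schedule: 6 h treatment, 37 °C; Detection: glow luminescence from Steady-Glo reagent; Benchmarks: high control tunicamycin 10 µg/mL final, low control DMSO vehicle only.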
# CHOP confirm: confirmation of CHOP induction inhibitors. AID 504437. actives 45% (n = 2,100). CHO-CHOP promoter luciferase reporter, tunicamycin-induced, luminescence. shares compounds with CHOP inhibitor. inhibition, % at 10 µM;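 active = mean of three repeat readings of reporter signal inhibition above a set limit, cut at about 70% in these data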
# Numbers stand for hits; - = inactive; . = not tested or not shown. Shown is part of a subset that was picked to be rich in hits.
SMILES,CHOP inhibitor,UPR CHOP act,Bfl-1 A1 inh,XBP1 UPR activ,CHOP confirm
CS(=O)(=O)c1ccc(S(=O)CC(=O)OCc2ccccc2)c([N+](=O)[O-])c1 (stereo not given),107,.,.,.,128
COc1cc(/C=C/c2nc(N)nc(-c3ccccc3O)n2)cc(OC)c1OC,96,-,-,-,76
Cc1ccc(O)c(-c2cc(-c3cccc(F)c3)n[nH]2)c1,102.3,-,-,-,-
CCCOc1ccc(/C=N/NC(=O)C2CCCN2S(=O)(=O)c2ccc(Cl)cc2)cc1 (stereo not given),-,-,-,-,.
CC(NCc1ccc(OCc2ccc(Cl)cc2)cc1)C(O)c1ccccc1 (stereo not given),105,-,-,-,-
COc1cccc(CN2CC(C(=O)NCCOc3cccnc3)CCC2=O)c1 (stereo not given),.,-,.,-,.
CCNc1nc(C#N)nc2c1ncn2-c1cc(F)cc(F)c1,.,-,-,-,.
Cc1ccc(C)c(NC(=S)NC(NC(=O)/C=C/c2ccccc2)C(Cl)(Cl)Cl)c1 (stereo not given),107,-,-,-,92
CCN(CCO)c1ncnc2c1sc1nc(CC(C)C)c3c(c12)CC(C)(C)OC3,106,-,-,-,92
C=CCOc1ccc2c(c1)C(=NO)c1cc(OCC=C)ccc1-2,104,-,-,-,-
Cc1ccc(NC(=O)CCN2C(=O)NC3(CCCC3)C2=O)c(C)c1,.,-,.,-,.
O=[N+]([O-])c1ccc(NC(=S)NCCc2ccc(Cl)cc2)cc1,105,-,-,-,94
N#CC1=C(N)SC(N)=C(C#N)C1c1ccnc2ccccc12,-,-,-,-,.
COc1ccccc1N1CCN(C(=O)c2ccc3c(=O)n(Cc4ccco4)c(=S)[nH]c3c2)CC1,-,-,-,-,.
CCCCn1c(/N=C/c2c[nH]c3ccccc23)nc2ccccc21,111,-,-,-,117
CC1=C(C)CS(=O)N(S(=O)(=O)c2ccc(Cl)cc2)C1 (stereo not given),.,-,-,-,-
O=C1/C(=C/c2ccncc2)SC(=S)N1C1CCS(=O)(=O)C1 (stereo not given),103.6,-,-,-,103.3
N#C/C(=C\c1cn(CCOc2ccccc2)c2ccccc12)C(=O)NCc1ccco1,-,-,-,-,.
CC[C@]12c3[nH]c4ccccc4c3CCN1C(=O)C(CC(=O)NCc1ccc(OC)c(OC)c1)C[C@@H]2C(=O)N1CCN(C(=O)C2CC2)CC1 (stereo not given in full),.,-,-,-,.
O=C(N=Nc1c(O)n(Cc2ccccc2)c2ccccc12)c1ccncc1,-,-,-,-,.
CC(C)(c1ccccc1)c1ccc(OCc2ccc(C(=O)O)o2)cc1,.,-,.,-,.
O=C(Cn1ncc(Cl)c(Cl)c1=O)NCC1CCCCC1,108,.,10,.,-
Cc1ccc2[nH]c(=O)c3cc(C(=O)N(C)c4ccccc4C)sc3c2c1,101.2,-,-,-,-
Cc1ccc(OCCN(C)C(=O)C2CCC(=O)N(CCCN3CCCC3=O)C2)cc1 (stereo not given),.,-,-,-,.
Cc1ccc(O)c(-c2cc(C(=O)Nc3ccc(S(=O)(=O)N4CC(C)OC(C)C4)cc3)[nH]n2)c1 (stereo not given),98.5,-,-,-,-
SMILES,CHOP inhibitor,UPR CHOP act,Bfl-1 A1 inh,XBP1 UPR activ,CHOP confirm
Cc1ccc(OCC(=O)N2N=C(C(F)(F)F)CC2(O)C(C)(C)C)cc1C (stereo not given),103,-,-,-,116
COc1cc(OC)nc(-n2ncc(Br)c(Br)c2=O)n1,111,.,-,.,118
CN(C)/C=C1/Sc2ccccc2C1=O,-,-,-,-,.
O=C(c1cccc(S(=O)(=O)N2CCN(c3ccc(F)cc3)CC2)c1)N1CCCC(C(F)(F)F)C1 (stereo not given),.,-,-,-,.
Nc1nc(Cl)nc2c1ncn2[C@@H]1O[C@H](CO)[C@H](O)C1O (stereo not given in full),-,.,.,.,.
Cc1ccc2oc(-c3cccc(NC(=O)c4cc(-n5cnnc5)ccc4Cl)c3)nc2c1,102,-,-,-,-
O=S(=O)(NC1CC1)c1ccc(S(=O)(=O)N2CCN3CCCC3C2)cc1 (stereo not given),-,-,-,-,.
O=S(=O)(Nc1ccccc1)c1ccc(Oc2ncc(C(F)(F)F)cc2Cl)cc1,109,-,-,-,115
CCOc1ccccc1NC(=O)NCCN1CCCCC1,.,-,-,-,.
CC(OC(=O)CNC(=O)c1ccc(Cl)cc1)C(=O)NC1CCCCC1C (stereo not given),.,-,-,-,.
Cc1ccccc1OCCn1cc(/C=C(\C#N)C(=O)NCc2ccco2)c2ccccc21,-,-,-,-,.

# From PubChem
